Measured values: ChEMBL document CHEMBL1141626, “Thiosemicarbazones active against Clostridium difficile” (2008)

How the values were obtained:
Type in all cases: functional
Clostridioides difficile [1] = test: Antimicrobial activity against Clostridium difficile Z21 after 48 hrs
Procedure, shortened: (§1)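 Anaerobes incubated in an anaerobic cabinet for broth MIC determination. Drug-free incubations of the same organisms served as controls. Value is the minimum inhibitory concentration.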

Clostridioides difficile [2] = test: Antimicrobial activity against Clostridium difficile Z161 after 48 hrs; procedure, shortened: as §1
Clostridioides difficile [3] = test: Antimicrobial activity against Clostridium difficile Z158 after 48 hrs; procedure, shortened: as §1
Clostridioides difficile [4] = test: Antimicrobial activity against Clostridium difficile Z164 after 48 hrs; procedure, shortened: as §1
[5] = tested on: Staphylococcus epidermidis; test: Antimicrobial activity against Staphylococcus epidermidis 10 after 24 hrs
Procedure, shortened: (§2)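 MIC by dilution in nutrient broth. Anaerobic organisms were incubated in an anaerobic cabinet. Controls were the same organisms incubated without test compound.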

Clostridioides difficile [6] = test: Antimicrobial activity against Clostridium difficile Z173 after 48 hrs; procedure, shortened: as §1
Clostridioides difficile [7] = test: Antimicrobial activity against Clostridium difficile NCTC 11204 after 48 hrs; settings: NCTC 11204, 48 h; procedure, shortened: as §1
Clostridioides difficile [8] = test: Antimicrobial activity against Clostridium difficile O27 after 48 hrs; procedure, shortened: as §1
Clostridioides difficile [9] = test: Antimicrobial activity against Clostridium difficile Z1579 after 48 hrs; procedure, shortened: as §1
Clostridioides difficile [10] = test: Antimicrobial activity against Clostridium difficile Z1578 after 48 hrs; procedure, shortened: as §1
[11] = tested on: Staphylococcus epidermidis; test: Antimicrobial activity against Staphylococcus epidermidis 7A after 24 hrs; procedure, shortened: as §2
Clostridioides difficile [12] = test: Antimicrobial activity against Clostridium difficile Z1591 after 48 hrs; procedure, shortened: as §1
Clostridioides difficile [13] = test: Antimicrobial activity against Clostridium difficile Z1580 after 48 hrs; procedure, shortened: as §1
Candida albicans [14] = test: Antimicrobial activity against Candida albicans 1012155
Staphylococcus aureus [15] = test: Antimicrobial activity against methicillin-resistant Staphylococcus aureus C1 after 24 hrs; procedure, shortened: as §2
[16] = tested on: Staphylococcus epidermidis; test: Antimicrobial activity against Staphylococcus epidermidis 3 after 24 hrs; procedure, shortened: as §2
Clostridioides difficile [17] = test: Antimicrobial activity against Clostridium difficile Z16 after 48 hrs; procedure, shortened: as §1
[18] = tested on: Staphylococcus epidermidis; test: Antimicrobial activity against Staphylococcus epidermidis NCTC 11047 after 24 hrs; settings: NCTC 11047, 24 h; procedure, shortened: as §2
Clostridioides difficile [19] = test: Antimicrobial activity against Clostridium difficile Z166 after 48 hrs; procedure, shortened: as §1
Staphylococcus aureus [20] = test: Antimicrobial activity against epidemic methicillin-resistant Staphylococcus aureus 15 after 24 hrs; procedure, shortened: as §2
Cutibacterium acnes [21] = test: Antimicrobial activity against Propionibacterium acnes C1 […]; procedure, shortened: as §2
Clostridioides difficile [22] = test: Antimicrobial activity against Clostridium difficile Z172 after 48 hrs; procedure, shortened: as §1
[23] = tested on: Staphylococcus epidermidis; test: Antimicrobial activity against Staphylococcus epidermidis 4 after 24 hrs; procedure, shortened: as §2
Staphylococcus aureus [24] = test: Antimicrobial activity against methicillin-sensitive Staphylococcus aureus A2 after 24 hrs; procedure, shortened: as §2
[25] = tested on: Staphylococcus epidermidis; test: Antimicrobial activity against Staphylococcus epidermidis 11 after 24 hrs; procedure, shortened: as §2
Staphylococcus aureus [26] = test: Antimicrobial activity against Staphylococcus aureus T1 after 24 hrs; procedure, shortened: as §2
Acinetobacter sp. [27] = test: Antimicrobial activity against Acinetobacter sp.2
Clostridioides difficile [28] = test: Antimicrobial activity against Clostridium difficile Z177 after 48 hrs; procedure, shortened: as §1
[29] = tested on: Staphylococcus epidermidis; test: Antimicrobial activity against Staphylococcus epidermidis RP62A after 24 hrs; procedure, shortened: as §2
Clostridioides difficile [30] = test: Antimicrobial activity against Clostridium difficile Z387 after 48 hrs; procedure, shortened: as §1
Acinetobacter sp. [31] = test: Antimicrobial activity against Acinetobacter sp.4
Staphylococcus aureus [32] = test: (§3) Antimicrobial activity against Staphylococcus aureus H1 after 24 hrs; procedure, shortened: as §2
Staphylococcus aureus [33] = test: Antimicrobial activity against methicillin-resistant Staphylococcus aureus B1 after 24 hrs; procedure, shortened: as §2
Acinetobacter sp. [34] = test: Antimicrobial activity against Acinetobacter sp.1
Cutibacterium acnes [35] = test: Antimicrobial activity against Propionibacterium acnes B3 after 24 hrs
Clostridioides difficile [36] = test: Antimicrobial activity against Clostridium difficile Z169 after 48 hrs; procedure, shortened: as §1
Clostridioides difficile [37] = test: Antimicrobial activity against Clostridium difficile Z170 after 48 hrs; procedure, shortened: as §1
Staphylococcus aureus [38] = test: Antimicrobial activity against methicillin-resistant Staphylococcus aureus A3 after 24 hrs; procedure, shortened: as §2
Staphylococcus aureus [39] = test: Antimicrobial activity against methicillin-resistant Staphylococcus aureus C3 after 24 hrs; procedure, shortened: as §2
Clostridioides difficile [40] = test: Antimicrobial activity against Clostridium difficile Z66 after 48 hrs; procedure, shortened: as §1
Candida albicans [41] = test: Antimicrobial activity against Candida albicans 1015391
Staphylococcus aureus [42] = test: Antimicrobial activity against methicillin-sensitive Staphylococcus aureus A3 after 24 hrs; procedure, shortened: as §2
Candida albicans [43] = test: Antimicrobial activity against Candida albicans 1013781
Cutibacterium acnes [44] = test: Antimicrobial activity against Propionibacterium acnes C3 after 48 hrs; procedure, shortened: as §2
Cutibacterium acnes [45] = test: Antimicrobial activity against Propionibacterium acnes NCTC 737 after 48 hrs; settings: NCTC 737, 48 h; procedure, shortened: as §2
Clostridioides difficile [46] = test: Antimicrobial activity against Clostridium difficile Z168 after 48 hrs; procedure, shortened: as §1
Clostridioides difficile [47] = test: Antimicrobial activity against Clostridium difficile Z171 after 48 hrs; procedure, shortened: as §1
Clostridioides difficile [48] = test: Antimicrobial activity against Clostridium difficile Z229 after 48 hrs; procedure, shortened: as §1
Staphylococcus aureus [49] = test: as §3; procedure, shortened: as §2; remark: listed apart in the source
Clostridioides difficile [50] = test: Antimicrobial activity against Clostridium difficile Z179 after 48 hrs; procedure, shortened: as §1
Clostridioides difficile [51] = test: Antimicrobial activity against Clostridium difficile Z175 after 48 hrs; procedure, shortened: as §1
[52] = tested on: Staphylococcus epidermidis; test: Antimicrobial activity against Staphylococcus epidermidis 8A after 24 hrs; procedure, shortened: as §2
Cutibacterium acnes [53] = test: Antimicrobial activity against Propionibacterium acnes D1 after 48 hrs; procedure, shortened: as §2
Clostridioides difficile [54] = test: Antimicrobial activity against Clostridium difficile Z160 after 48 hrs; procedure, shortened: as §1
Cutibacterium acnes [55] = test: Antimicrobial activity against Propionibacterium acnes C5 after 48 hrs; procedure, shortened: as §2
Clostridioides difficile [56] = test: Antimicrobial activity against Clostridium difficile Z150 after 48 hrs; procedure, shortened: as §1
Candida albicans [57] = test: Antimicrobial activity against Candida albicans 1011377
Staphylococcus aureus [58] = test: Antimicrobial activity against Staphylococcus aureus K1 after 24 hrs; procedure, shortened: as §2
Clostridioides difficile [59] = test: Antimicrobial activity against Clostridium difficile Z176 after 48 hrs; procedure, shortened: as §1
Cutibacterium acnes [60] = test: Antimicrobial activity against Propionibacterium acnes D3 after 48 hrs; procedure, shortened: as §2
Clostridioides difficile [61] = test: Antimicrobial activity against Clostridium difficile Z163 after 48 hrs; procedure, shortened: as §1
Acinetobacter sp. [62] = test: Antimicrobial activity against Acinetobacter sp.5
Clostridioides difficile [63] = test: Antimicrobial activity against Clostridium difficile Z1577 after 48 hrs; procedure, shortened: as §1
Staphylococcus aureus [64] = test: Antimicrobial activity against Staphylococcus aureus V1 after 24 hrs; procedure, shortened: as §2
Clostridioides difficile [65] = test: Antimicrobial activity against Clostridium difficile Z167 after 48 hrs; procedure, shortened: as §1
Candida albicans [66] = test: Antimicrobial activity against Candida albicans 1009116
[67] = tested on: Staphylococcus epidermidis; test: Antimicrobial activity against Staphylococcus epidermidis 9 after 24 hrs; procedure, shortened: as §2
Cutibacterium acnes [68] = test: Antimicrobial activity against Propionibacterium acnes B5 after 48 hrs; procedure, shortened: as §1
Staphylococcus aureus [69] = test: Antimicrobial activity against methicillin-resistant Staphylococcus aureus D1 after 24 hrs; procedure, shortened: as §2
Clostridioides difficile [70] = test: Antimicrobial activity against Clostridium difficile Z251 after 48 hrs; procedure, shortened: as §1
Staphylococcus aureus [71] = test: Antimicrobial activity against Staphylococcus aureus ATCC 6538 after 24 hrs; settings: ATCC 6538, 24 h; procedure, shortened: as §2
Staphylococcus aureus [72] = test: Antimicrobial activity against methicillin-resistant Staphylococcus aureus A1 after 24 hrs; procedure, shortened: as §2
Staphylococcus aureus [73] = test: Antimicrobial activity against methicillin-resistant Staphylococcus aureus B3 after 24 hrs; procedure, shortened: as §2
Clostridioides difficile [74] = test: Antimicrobial activity against Clostridium difficile Z162 after 48 hrs; procedure, shortened: as §1
Clostridioides difficile [75] = test: Antimicrobial activity against Clostridium difficile Z159 after 48 hrs; procedure, shortened: as §1
Clostridioides difficile [76] = test: Antimicrobial activity against Clostridium difficile Z1568 after 48 hrs; procedure, shortened: as §1
Acinetobacter sp. [77] = test: Antimicrobial activity against Acinetobacter sp.3
Staphylococcus aureus [78] = test: Antimicrobial activity against methicillin-resistant Staphylococcus aureus E1 after 24 hrs; procedure, shortened: as §2

Measured: MIC

CCNC(=S)N/N=C/C=C/c1ccc([N+](=O)[O-])o1
8 µg/mL: Clostridioides difficile [6] | Clostridioides difficile [8] | Clostridioides difficile [17] | Cutibacterium acnes [21] | Cutibacterium acnes [35] | Clostridioides difficile [54] | Cutibacterium acnes [68] | Clostridioides difficile [75]
1 µg/mL: Clostridioides difficile [4] | Clostridioides difficile [10] | Clostridioides difficile [12] | Clostridioides difficile [13] | [25] | [67] | Clostridioides difficile [70] | Clostridioides difficile [76]
4 µg/mL: [5] | Clostridioides difficile [7] | [18] | Staphylococcus aureus [20] | Clostridioides difficile [22] | [23] | Staphylococcus aureus [24] | Staphylococcus aureus [26] | [29] | Staphylococcus aureus [33] | Staphylococcus aureus [38] | Staphylococcus aureus [39] | Clostridioides difficile [40] | Staphylococcus aureus [42] | Cutibacterium acnes [45] | Clostridioides difficile [48] | Cutibacterium acnes [53] | Clostridioides difficile [56] | Staphylococcus aureus [58] | Cutibacterium acnes [60] | Staphylococcus aureus [69] | Staphylococcus aureus [71] | Staphylococcus aureus [73] | Staphylococcus aureus [78]
2 µg/mL: Clostridioides difficile [3] | Clostridioides difficile [9] | [11] | Staphylococcus aureus [15] | [16] | Clostridioides difficile [19] | Clostridioides difficile [28] | Clostridioides difficile [36] | Clostridioides difficile [37] | Cutibacterium acnes [44] | Clostridioides difficile [46] | Clostridioides difficile [47] | Clostridioides difficile [50] | [52] | Clostridioides difficile [59] | Clostridioides difficile [61] | Staphylococcus aureus [64] | Clostridioides difficile [65] | Staphylococcus aureus [72]
0.5 µg/mL: Clostridioides difficile [2] | Clostridioides difficile [51] | Clostridioides difficile [63]
64 µg/mL: Staphylococcus aureus [49]
32 µg/mL: Cutibacterium acnes [55]
16 µg/mL: Clostridioides difficile [1] | Clostridioides difficile [30] | Staphylococcus aureus [32]
0.125 µg/mL: Clostridioides difficile [74]
128 µg/mL: Candida albicans [14] | Acinetobacter sp. [27] | Acinetobacter sp. [31] | Acinetobacter sp. [34] | Candida albicans [41] | Candida albicans [43] | Candida albicans [57] | Acinetobacter sp. [62] | Candida albicans [66] | Acinetobacter sp. [77]
